# Experimental data: ChEMBL document CHEMBL1125879, “Synthesis and antimalarial activity of 2-aziridinyl- and 2,3-bis(aziridinyl)-1,4-naphthoquinonyl sulfonate and acylate derivatives” (J Med Chem, 1991)
# Experiment: In vitro antimalarial activity against human malaria parasite, P falciparum (Vietnam Smith strain)
# Format: functional, Plasmodium falciparum
# Procedure, shortened: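 P. falciparum in infected erythrocytes, semisynchronized cultures, initial parasitemia 1-3%, in RPMI 1640 with 25 mM HEPES, bicarbonate, 5% pooled calf serum; agents from 10^-2 M DMSO stocks at various concentrations, 48 h exposure with 1 μCi [3H]hypoxanthine per well throughout. Filter-harvested, scintillation counted. IC50 = 50% drop in incorporation vs drug-free controls, graphic extrapolation, mean of 2-4 observations.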
row,Structure (SMILES),IC50
1,CN(C)c1cccc2c(S(=O)(=O)Oc3cccc4c3C(=O)C=C(N3CC3)C4=O)cccc12,290 nM
2,CS(=O)(=O)Oc1cccc2c1C(=O)C(N1CC1)=C(N1CC1)C2=O,3200 nM
3,Cc1ccc(S(=O)(=O)Oc2cccc3c2C(=O)C(N2CC2)=C(N2CC2)C3=O)cc1,4600 nM
4,Cc1ccc(S(=O)(=O)Oc2cccc3c2C(=O)C=C(N2CC2)C3=O)cc1,200 nM
5,CC1(C)C2CCC1(CS(=O)(=O)Oc1cccc3c1C(=O)C(N1CC1)=C(N1CC1)C3=O)C(=O)C2 (centres undefined),6000 nM
6,O=C1C(N2CC2)=C(N2CC2)C(=O)c2c(O)cccc21,1600 nM
7,CN(C)c1cccc2c(S(=O)(=O)Oc3cccc4c3C(=O)C(N3CC3)=C(N3CC3)C4=O)cccc12,3000 nM
8,O=C1C(N2CC2)=C(N2CC2)C(=O)c2c(OS(=O)(=O)Cc3ccccc3)cccc21,2400 nM
9,Cc1cc(C)c(S(=O)(=O)Oc2cccc3c2C(=O)C(N2CC2)=C(N2CC2)C3=O)c(C)c1,3900 nM
10,CC1=C(N2CC2)C(=O)c2c(OS(=O)(=O)c3ccc(C(C)(C)C)cc3)cccc2C1=O,3600 nM
11,O=C(Oc1cccc2c1C(=O)C=C(N1CC1)C2=O)c1ccccc1,450 nM
12,CCc1ccc(S(=O)(=O)Oc2cccc3c2C(=O)C=C(N2CC2)C3=O)cc1,96 nM
13,O=C1C(N2CC2)=C(N2CC2)C(=O)c2c(OS(=O)(=O)c3ccc(Br)cc3)cccc21,3700 nM
14,O=C1C(N2CC2)=CC(=O)c2c(OS(=O)(=O)c3ccc(I)cc3)cccc21,330 nM
15,CN(C)S(=O)(=O)Oc1cccc2c1C(=O)C=C(NCCCl)C2=O,2200 nM
16,O=C1C(N2CC2)=CC(=O)c2c(OS(=O)(=O)/C=C/c3ccccc3)cccc21,170 nM
17,O=C(Oc1cccc2c1C(=O)C(N1CC1)=C(N1CC1)C2=O)c1cccs1,2600 nM
18,O=C1C(NCCCl)=CC(=O)c2c(OS(=O)(=O)Cc3ccccc3)cccc21,6500 nM
19,O=C(Oc1cccc2c1C(=O)C=C(N1CC1)C2=O)c1ccc(Cl)cc1,530 nM
20,CC1=C(N2CC2)C(=O)c2c(O)cccc2C1=O,1500 nM
21,O=C1C(N2CC2)=CC(=O)c2c(OS(=O)(=O)c3cccc4ccccc34)cccc21,130 nM
22,COc1ccc(C(=O)Oc2cccc3c2C(=O)C=C(N2CC2)C3=O)cc1,540 nM

row,Structure (SMILES),IC50
1,O=C1C(N2CC2)=C(N2CC2)C(=O)c2c(OS(=O)(=O)/C=C/c3ccccc3)cccc21,5800 nM
2,CCc1ccc(S(=O)(=O)Oc2cccc3c2C(=O)C(N2CC2)=C(N2CC2)C3=O)cc1,4000 nM
3,CC(C)c1cc(C(C)C)c(S(=O)(=O)Oc2cccc3c2C(=O)C(N2CC2)=C(N2CC2)C3=O)c(C(C)C)c1,3000 nM
4,O=C1C(N2CC2)=CC(=O)c2c(O)cccc21,88 nM
5,O=C1C(N2CC2)=C(N2CC2)C(=O)c2c(OS(=O)(=O)c3ccccc3)cccc21,5800 nM
6,O=C1C(N2CC2)=C(N2CC2)C(=O)c2c(OS(=O)(=O)c3ccc(I)cc3)cccc21,4100 nM
7,O=C1C(N2CC2)=C(N2CC2)C(=O)c2c(OS(=O)(=O)c3ccc(Cl)cc3)cccc21,3200 nM
8,O=C1C(N2CC2)=C(N2CC2)C(=O)c2c(OS(=O)(=O)c3cccc4ccccc34)cccc21,3400 nM
9,O=C1C(N2CC2)=C(N2CC2)C(=O)c2c(OS(=O)(=O)CCCCl)cccc21,3000 nM
10,CCCCCCCCCCCCCCCCS(=O)(=O)Oc1cccc2c1C(=O)C(N1CC1)=C(N1CC1)C2=O,20000 nM
11,O=C1C(N2CC2)=C(N2CC2)C(=O)c2c(OS(=O)(=O)c3ccc([N+](=O)[O-])cc3)cccc21,7600 nM
12,O=C1C(N2CC2)=CC(=O)c2c(OS(=O)(=O)c3cccc4cccnc34)cccc21,430 nM
13,O=C1C(N2CC2)=CC(=O)c2c(OS(=O)(=O)c3cccs3)cccc21,470 nM
14,C/N=C1\C=C(O)c2c(O)cccc2C1=O,3700 nM
15,COc1ccc(C(=O)Oc2cccc3c2C(=O)C(N2CC2)=C(N2CC2)C3=O)cc1,3700 nM
16,O=C(Oc1cccc2c1C(=O)C(N1CC1)=C(N1CC1)C2=O)c1ccccc1,2600 nM
17,O=C(Oc1cccc2c1C(=O)C(N1CC1)=C(N1CC1)C2=O)c1ccc(F)cc1,4400 nM
18,Cc1ccc(C(=O)Oc2cccc3c2C(=O)C=C(N2CC2)C3=O)cc1,620 nM
19,O=C1/C(=N/CCCl)C=C(O)c2c(O)cccc21,4300 nM
20,COc1ccc(S(=O)(=O)Oc2cccc3c2C(=O)C=C(N2CC2)C3=O)cc1,160 nM
21,Cc1ccc(C(=O)Oc2cccc3c2C(=O)C(N2CC2)=C(N2CC2)C3=O)cc1,4400 nM
22,O=C(Oc1cccc2c1C(=O)C=C(N1CC1)C2=O)c1ccc(F)cc1,490 nM

row,Structure (SMILES),IC50
1,O=C(Oc1cccc2c1C(=O)C=C(N1CC1)C2=O)c1ccco1,490 nM
2,COc1cc(C(=O)Oc2cccc3c2C(=O)C=C(N2CC2)C3=O)cc(OC)c1OC,160 nM
3,CN(C)c1cccc2c(S(=O)(=O)Oc3cccc4c3C(=O)C=C(NCCCl)C4=O)cccc12,2900 nM
4,O=C(Oc1cccc2c1C(=O)C(N1CC1)=C(N1CC1)C2=O)c1cc(Cl)sc1Cl,3900 nM
5,CC(C)(C)c1ccc(S(=O)(=O)Oc2cccc3c2C(=O)C=C(N2CC2)C3=O)cc1,24 nM
6,O=C1C(N2CC2)=CC(=O)c2c(OS(=O)(=O)c3ccc(F)cc3)cccc21,140 nM
7,O=C(Oc1cccc2c1C(=O)C(N1CC1)=C(N1CC1)C2=O)c1ccco1,4600 nM
8,O=C1C(N2CC2)=C(N2CC2)C(=O)c2c(OS(=O)(=O)c3ccc([N+](=O)[O-])c([N+](=O)[O-])c3)cccc21,2400 nM
9,O=C1C(N2CC2)=CC(=O)c2c(OS(=O)(=O)c3ccccc3)cccc21,230 nM
10,CC(C)c1cc(C(C)C)c(S(=O)(=O)Oc2cccc3c2C(=O)C=C(N2CC2)C3=O)c(C(C)C)c1,280 nM
11,CN(C)C1=CC(=O)c2c(O)cccc2C1=O,1600 nM
12,O=C1C(N2CC2)=C(N2CC2)C(=O)c2c(OC(=O)C34CC5CC(CC(C5)C3)C4)cccc21,5400 nM
13,O=C(Oc1cccc2c1C(=O)C(N1CC1)=C(N1CC1)C2=O)c1ccc(Cl)cc1,1700 nM
14,O=C(Oc1cccc2c1C(=O)C=C(N1CC1)C2=O)c1cccs1,470 nM
15,CS(=O)(=O)Oc1cccc2c1C(=O)C=C(NCCCl)C2=O,8500 nM
16,COc1cc(C(=O)Oc2cccc3c2C(=O)C(N2CC2)=C(N2CC2)C3=O)cc(OC)c1OC,3400 nM
17,O=C1C=CC(=O)c2c(O)cccc21 [JUGLONE],3700 nM
18,O=C1C=C(O)C(=O)c2ccccc21 [LAWSONE],100000 nM
19,CC1=CC(=O)c2ccccc2C1=O [MENADIONE],3400 nM
20,CC1=CC(=O)c2c(O)cccc2C1=O [PLUMBAGIN],2400 nM
